The values below come from PubChem BioAssay.

Activity calls are given as the source filed them.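 Rule for the calls, unless noted: active = potentiation averaged over duplicate wells exceeding buffer-only control mean by more than 3 SD; inactive = the rest.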

The nature of assay [1]: nonspecific flux increase, KCNQ1-free cells – parental CHO cells, counter-screen for KCNQ1 potentiator project (AID 493006;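 active = duplicate-averaged activation above buffer control mean plus 5 SD of those controls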). Conditions: parental CHO-K1 cells, FluxOR thallium flux, at 10 µM; hits give high values. In outline:
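Test system: parental CHO-K1 cells, FluxOR dye-loaded / Probe or stimulus: potassium plus thallium depolarizing stimulus, 5x stock 12.5 mM K2SO4, Tl2SO4 / Timing: overnight 37 °C plating, 90 min dye, 20 min dark compound / Measured by: kinetic thallium-flux fluorescence / Read-out: max-minus-min fluorescence over baseline, percent of buffer-to-R-L3 span / Benchmarks: buffer and R-L3 controls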
On the technique in general: Counterscreens check selectivity or assay interference.

The target in assay [2] is Potassium voltage-gated channel subfamily KQT member 1 (Homo sapiens) (UniProt P51787). Briefly: enhancement of KCNQ1 channel thallium flux – FluxOR thallium flux, CHO cells, duplicates, confirmation (AID 493007).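 For outcome: cells depolarized by a potassium plus thallium sulfate stimulus after compound.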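 For potentiation: 0% = buffer-only wells and 100% = R-L3 activator control.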 To be noted: KCNQ1 cell line, FluxOR thallium flux fluorescence, at 10 µM; hits give high values, % of reference activator effect, buffer zero. In a few lines: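 Assay system: CHO cells carrying KCNQ1 | Controls: Buffer and R-L3 controls | Schedule: FluxOR dye loading 90 min, compound exposure 20 min, room temperature | Read-out: Baseline-normalized fluorescence change, percent of buffer-to-R-L3 range | Replicates: Each compound tested in duplicate | Technique: Kinetic thallium influx fluorescence with FluxOR dye, 10 s baseline, 110 s post-stimulus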
Sequence of Potassium voltage-gated channel subfamily KQT member 1 (Homo sapiens) (P51787 whole entry, looked up): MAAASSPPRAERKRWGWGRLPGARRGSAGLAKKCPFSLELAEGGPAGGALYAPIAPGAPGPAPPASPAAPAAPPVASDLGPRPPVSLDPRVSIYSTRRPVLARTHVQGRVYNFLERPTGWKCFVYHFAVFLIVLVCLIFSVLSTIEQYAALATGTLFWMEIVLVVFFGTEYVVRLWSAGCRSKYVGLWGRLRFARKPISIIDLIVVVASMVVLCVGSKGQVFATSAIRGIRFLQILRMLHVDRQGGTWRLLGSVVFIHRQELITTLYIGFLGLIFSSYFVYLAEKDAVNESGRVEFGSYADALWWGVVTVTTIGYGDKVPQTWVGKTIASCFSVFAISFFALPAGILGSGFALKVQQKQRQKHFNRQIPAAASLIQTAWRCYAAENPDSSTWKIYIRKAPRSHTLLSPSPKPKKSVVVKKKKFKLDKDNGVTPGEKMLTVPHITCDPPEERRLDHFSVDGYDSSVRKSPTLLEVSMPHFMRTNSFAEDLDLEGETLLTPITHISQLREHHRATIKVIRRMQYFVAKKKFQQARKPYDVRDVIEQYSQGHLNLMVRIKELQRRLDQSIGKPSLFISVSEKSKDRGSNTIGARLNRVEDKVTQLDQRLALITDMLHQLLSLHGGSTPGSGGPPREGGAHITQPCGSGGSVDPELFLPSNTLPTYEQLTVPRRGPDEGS

In assay [3] the target is Potassium voltage-gated channel subfamily KQT member 2 (Rattus norvegicus) (UniProt O88943). Briefly: KCNQ2 thallium flux enhancement – KCNQ2-CHO-K1 cells, selectivity assay for KCNQ1 potentiator project (AID 493009;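 active = mean duplicate potentiation above the buffer control mean plus 5 SD of buffer wells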;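 note: assay conditions were tuned for KCNQ1 rather than KCNQ2 modulators; signal is max minus min fluorescence divided by baseline after thallium stimulus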). Conditions: FluxOR thallium flux fluorescence, at 10 µM; hits give high values, scaled: buffer 0, activator control 100.
Sequence of Potassium voltage-gated channel subfamily KQT member 2 (Rattus norvegicus) (O88943 whole entry, looked up): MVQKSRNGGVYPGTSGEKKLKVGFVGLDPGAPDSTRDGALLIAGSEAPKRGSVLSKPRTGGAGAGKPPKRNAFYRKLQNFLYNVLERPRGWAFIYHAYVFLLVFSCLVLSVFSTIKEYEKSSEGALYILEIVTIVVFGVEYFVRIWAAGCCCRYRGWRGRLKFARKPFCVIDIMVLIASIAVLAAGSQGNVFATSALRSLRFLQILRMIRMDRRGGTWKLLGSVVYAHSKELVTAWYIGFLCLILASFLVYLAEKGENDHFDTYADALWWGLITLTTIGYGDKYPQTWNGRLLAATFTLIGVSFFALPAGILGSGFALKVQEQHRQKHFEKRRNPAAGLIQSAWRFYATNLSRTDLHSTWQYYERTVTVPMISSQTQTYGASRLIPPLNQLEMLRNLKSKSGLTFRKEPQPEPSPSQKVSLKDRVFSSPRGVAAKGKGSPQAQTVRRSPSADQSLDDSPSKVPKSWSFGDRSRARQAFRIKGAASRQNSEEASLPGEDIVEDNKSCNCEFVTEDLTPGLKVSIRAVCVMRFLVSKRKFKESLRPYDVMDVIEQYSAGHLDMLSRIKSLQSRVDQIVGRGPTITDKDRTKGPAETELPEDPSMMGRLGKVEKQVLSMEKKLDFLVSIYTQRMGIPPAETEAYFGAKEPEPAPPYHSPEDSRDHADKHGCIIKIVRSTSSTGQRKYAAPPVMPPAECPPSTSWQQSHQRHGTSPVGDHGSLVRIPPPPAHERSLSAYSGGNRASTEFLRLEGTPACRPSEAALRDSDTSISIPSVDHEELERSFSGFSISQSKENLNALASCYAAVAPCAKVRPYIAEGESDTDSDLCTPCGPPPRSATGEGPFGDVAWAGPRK
In assay [4] the target is Potassium voltage-gated channel subfamily KQT member 1 (Homo sapiens) (UniProt P51787). The experiment in a line: KCNQ1 activators by electrophysiology – IonWorks patch clamp, KCNQ1-CHO cells, orthogonal assay for KCNQ1 potentiator project, confirmation (AID 493184;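 active = current rise at least 3 SD above the untreated control mean in each of two repeat wells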;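 for current potentiation: percent change of the same well's current before compound addition so 0% = no change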). Conditions: automated patch clamp current, at 10 µM; hits give high values. In outline: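 Material: KCNQ1-expressing CHO cells; doses: 10 µM final, single point; probe or stimulus: voltage step from -90 mV holding to +40 mV, 2,000 ms; signal: automated voltage clamp, amphotericin B perforated patch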
(In patch-clamp work, channel activity is measured electrically.)

Take `O=C(NC(=S)N1CCN(c2ccc(Cl)cc2[N+](=O)[O-])CC1)c1cccs1`: the activation in assay [1] is 188% (active). The potentiation is 61% (active) in assay [2] and 244% (active) in assay [3]. Besides, the outcome in assay [4] was inactive.
Consider `Cc1ccccc1-n1c(C)cc(/C=N/NC(=O)c2ccncc2)c1C`, for which the result in assay [1] and in assay [4] was inactive. Besides, the results for the potentiation in assay [2] and in assay [3] were 25% (active) and 165% (active), respectively.
On to `O=C(NN=C1c2ccccc2-c2ccccc21)c1cccc(Br)c1`, for which the activation in assay [1] was 196% (active). Further, the potentiation in assay [2] was 42.5% (active); in assay [3] it was 154% (active). For the same compound, in assay [4], the result was inactive.
For the compound `CCCC(=O)Nc1ccc(S(=O)(=O)N2CCC(c3nc4ccccc4[nH]3)CC2)cc1`, the outcome in assay [1], in assay [2], in assay [3] and in assay [4] was inactive.
Regarding `COc1ccc(-c2csc(NC(=O)C3CCCCN3S(=O)(=O)c3ccccc3)n2)cc1` (stereo not given), the result in assay [1] and in assay [3] was inactive. The potentiation in assay [2] is 93.5% (active). Besides, in assay [4], the current potentiation is 122% (active).
`COc1cccc(C(=O)Nc2nc(-c3ccccc3)c(-c3ccccc3)o2)c1`: in assay [1], the activation was 145% (active). In addition, the potentiation in assay [2] was 31% (active); in assay [3], 164% (active). The outcome in assay [4] was inactive.
On to `CS(=O)(=O)c1ccc(C(=O)OCc2nnc(-c3ccc(Cl)cc3)o2)cc1[N+](=O)[O-]`, for which the result in assay [1] and in assay [4] was inactive. Moreover, the potentiation in assay [2] was 30.5% (active); in assay [3], 144% (active).
Regarding `CCC(C)NC(=O)c1cc(Cl)c(NC(=O)C2=C(C)OCCS2)cc1OC` (stereo not given), the result in assay [1], in assay [2], in assay [3] and in assay [4] was inactive.
For the compound `CC(C)CC(=O)NC(=S)Nc1nc(-c2ccccc2)cs1`, in assay [1], the activation is 284% (active). The potentiation is 152% (active) in assay [2] and 316% (active) in assay [3]. In assay [4], the outcome was inactive.
For the compound `COc1ccc(NC(=S)N2CCC(C(O)(c3ccccc3)c3ccccc3)CC2)cc1`, the result in assay [1], in assay [2] and in assay [4] was inactive. Also, the potentiation in assay [3] is 186% (active).
`CC(=O)c1c(C)[nH]c(C(=O)OCc2nc3ccsc3c(=O)[nH]2)c1C`: the outcome in assay [1], in assay [2], in assay [3] and in assay [4] was inactive.
On to `CCOc1ccc(NC(=O)Cn2nnc(-c3ccccc3NC(=O)c3cccs3)n2)cc1`, for which the result in assay [1], in assay [2], in assay [3] and in assay [4] was inactive.
On to `Cc1ccc(-c2n[nH]c(=S)nc2-c2ccc(C)cc2)cc1`, for which the activation in assay [1] was 160% (active). For the same compound, the figures for the potentiation in assay [2] and in assay [3] were 32% (active) and 159% (active), respectively. Further, the outcome in assay [4] was inactive.
Turning to `COc1ccc(N(Cc2ccccc2)S(=O)(=O)c2cccc(C(=O)O)c2)cc1`, the outcome in assay [1], in assay [2], in assay [3] and in assay [4] was inactive.
For `Cc1cccc(Nc2ccccc2C(=O)OCC(=O)N(C)C2CCS(=O)(=O)C2)c1C` (stereo not given), the result in assay [1], in assay [2], in assay [3] and in assay [4] was inactive.
Take `CCOC(=O)c1c(N2C(=O)Nc3ccccc3N2O)n[nH]c1-c1cccc(Cl)c1`: the result in assay [1], in assay [2], in assay [3] and in assay [4] was inactive.
Turning to `CC(C)Cc1c2c([nH]c(=S)c1C#N)CCCC2`, the outcome in assay [1], in assay [2] and in assay [4] was inactive. Moreover, in assay [3], the potentiation is 143% (active).
For the compound `Cc1cc(C)n(/N=C/c2cc(Cl)cc(Cl)c2O)c(=O)c1`, the outcome in assay [1], in assay [2], in assay [3] and in assay [4] was inactive.
Turning to `O=C(CNC(=O)c1ccccc1)NCc1ccc(Cl)cc1`, the outcome in assay [1], in assay [2], in assay [3] and in assay [4] was inactive.
In the case of `COc1ccc(C(=O)Nc2ccnn2C2CCN(Cc3ccncc3)CC2)cc1`, the outcome in assay [1], in assay [2], in assay [3] and in assay [4] was inactive.
Take `Oc1c(Br)cc(Br)cc1/C=N/c1nc2c(s1)CCCC2`: the activation in assay [1] is 186% (active). In addition, the potentiation in assay [2] is 22% (active). Besides, the outcome in assay [3] and in assay [4] was inactive.
As to `CCOC(=O)/C(C)=N/NC(=O)c1cccc([N+](=O)[O-])c1`, in assay [1], the activation was 170% (active). For the same compound, the results for the potentiation in assay [2] and in assay [3] were 49% (active) and 206% (active), respectively. In assay [4], the outcome was inactive.
With `O=C1c2cccc3cccc(c23)C(=O)C1(O)O`, the outcome in assay [1], in assay [2], in assay [3] and in assay [4] was inactive.
Take `C[C@@H](NC(=O)OC(C)(C)C)c1nnc(S(=O)(=O)Cc2ccccc2)o1`: the outcome in assay [1], in assay [2] and in assay [4] was inactive. In assay [3], the potentiation was 158% (active).
For `CC1CCN(C(=S)NC(=O)c2cccc([N+](=O)[O-])c2)CC1`, the activation in assay [1] is 207% (active). Further, the potentiation was 41.5% (active) in assay [2] and 189% (active) in assay [3]. Moreover, the result in assay [4] was inactive.
Take `CCOC(=O)c1ccccc1NC(=O)CSc1nc2ccccc2n1CC(=O)N1CCCC1`: the outcome in assay [1], in assay [2], in assay [3] and in assay [4] was inactive.
Take `CCNC(=S)Nc1nc2c(cc1C(=O)OCC)CCCC2`: the activation in assay [1] was 140% (active). In addition, the figures for the potentiation in assay [2] and in assay [3] were 35% (active) and 177% (active), respectively. In addition, in assay [4], the result was inactive.
Consider `Cc1ccccc1C(=O)c1c[nH]c(C(=O)N2CCN(c3ccccc3F)CC2)c1`, for which the outcome in assay [1], in assay [2], in assay [3] and in assay [4] was inactive.
Turning to `COc1cc(OC)cc(C(=O)NC(=S)N2CCCCCC2)c1`, the result in assay [1] and in assay [4] was inactive. For the same compound, the potentiation is 48% (active) in assay [2] and 198% (active) in assay [3].
For `CC1C/C(=C/c2ccncc2)C(=O)/C(=C/c2ccncc2)C1` (stereo not given), the outcome in assay [1], in assay [2], in assay [3] and in assay [4] was inactive.
